ChEMBL document CHEMBL1146132, “Synthesis and activity of small molecule GPR40 agonists” (Bioorg Med Chem Lett, 2006)

Experiments:
[1] = target: T1, Free fatty acid receptor 1 (Homo sapiens, UniProt O14842); assay: Agonist potency at human GPR40 expressed in CHO cells relative to standard by luciferase reporter gene assay; type: functional, cell-based
[2] = target: T1, Free fatty acid receptor 1; assay: Agonist potency at human GPR40 expressed in CHO cells; type: functional, cell-based
Method in brief: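 Ten-point dose–response in CHO cells stably expressing human GPR40. Receptor activation was read out by a Gal4/Elk1/luciferase reporter gene. Potency was taken from the curve and reported as pEC50.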

T1 sequence (O14842 whole entry): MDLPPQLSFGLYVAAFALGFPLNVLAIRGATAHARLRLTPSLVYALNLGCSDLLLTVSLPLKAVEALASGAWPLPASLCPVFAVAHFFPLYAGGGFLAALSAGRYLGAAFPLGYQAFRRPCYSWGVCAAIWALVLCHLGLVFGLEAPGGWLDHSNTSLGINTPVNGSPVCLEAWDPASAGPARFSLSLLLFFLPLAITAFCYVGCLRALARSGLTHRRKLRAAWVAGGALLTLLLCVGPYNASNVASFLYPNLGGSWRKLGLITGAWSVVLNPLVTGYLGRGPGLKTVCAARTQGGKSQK

`O=C(NO)[C@H]1C[C@@H]1c1ccc(NCc2cccc(Oc3ccccc3)c2)cc1` was tested. Which %max [1] did it give?
The %max was 90%.

And the EC50 [2]?
Its EC50 is 0.0148 µM.

How did the EC50 [2] turn out when `O=C(O)[C@H]1C[C@@H]1c1ccc(NCc2cccc(Oc3ccccc3)c2)cc1` (stereo in doubt; 10A) [listing 1 of 2 here] was run?
The EC50 was 0.0135 µM.

For `CC(C)NC(=O)[C@H]1C[C@@H]1c1ccc(NCc2cccc(Oc3ccccc3)c2)cc1`, which %max [1] is on record?
Its %max is 62%.

What about the EC50 [2] of the same molecule?
The EC50 was 0.0126 µM.

What does the source list for `CC(C)(Oc1ccc(NCc2cccc(Oc3ccccc3)c2)cc1)C(=O)O`?
%max [1]: 14%; EC50 [2]: > 10 µM

`Cc1nc(-c2ccc(C(F)(F)F)cc2)sc1CNc1ccc([C@H]2C[C@@H]2C(=O)NO)cc1` was tested. Which %max [1] did it give?
Its %max is 78%.

And the EC50 [2]?
The EC50 was 0.00692 µM.

How did the %max [1] turn out when `Cc1nc(-c2ccc(C(F)(F)F)cc2)sc1CNc1ccc(CCC(=O)O)cc1` was run?
The %max was 108%.

What about the EC50 [2] of the same molecule?
The EC50 was 0.0676 µM.

`Cc1nc(-c2ccc(C(F)(F)F)cc2)sc1CNc1ccc([C@H]2C[C@@H]2C(=O)NC(C)C)cc1` (stereo in doubt; 24B) [listing 1 of 2 here] was tested. Which EC50 [2] did it give?
The EC50 was 0.011 µM.

For `Cc1nc(-c2ccc(C(F)(F)F)cc2)sc1CNc1ccc([C@@H]2C[C@@H]2C(=O)O)cc1`, which %max [1] is on record?
The %max was 68%.

And the EC50 [2]?
The EC50 was 0.302 µM.

With `Cc1nc(-c2ccc(C(F)(F)F)cc2)sc1CNc1ccc([C@H]2C[C@@H]2C(=O)O)cc1` (stereo in doubt; 14B) [listing 1 of 2 here] as the molecule, how does the %max [1] read?
The %max was 89%.

Which %max [1] does the source give for `O=C(O)CSc1ccc(NCc2cccc(Oc3ccccc3)c2)cc1` here?
The %max was 84%.

What about the EC50 [2] of the same molecule?
Its EC50 is 0.324 µM.

Which results are given for `Cc1nc(-c2ccc(C(F)(F)F)cc2)sc1CNc1ccc([C@H]2C[C@@H]2C(=O)NC2CCC2)cc1`?
%max [1]: 55%; EC50 [2]: 0.00912 µM

How did the %max [1] turn out when `CC(Cc1ccc(NCc2cccc(Oc3ccccc3)c2)cc1)C(=O)O` (configuration not stated) was run?
Its %max is 70%.

What about the EC50 [2] of the same molecule?
The EC50 was 0.1 µM.

How did the %max [1] turn out when `Cc1nc(-c2ccc(C(F)(F)F)cc2)sc1CNc1ccc(CCC(=O)NC(C)C)cc1` was run?
Its %max is 84%.

And the EC50 [2]?
The EC50 was 0.1 µM.

For `NC(=O)CCc1ccc(NCc2cccc(Oc3ccccc3)c2)cc1`, which %max [1] is on record?
Its %max is 68%.

What about the EC50 [2] of the same molecule?
The EC50 was 0.0513 µM.

With `O=C(O)[C@H]1C[C@@H]1c1ccc(NCc2cccc(Oc3ccccc3)c2)cc1` (stereo in doubt; 10A) [listing 2 of 2 here] as the molecule, how does the %max [1] read?
Its %max is 72%.

For `Cc1nc(-c2ccc(C(F)(F)F)cc2)sc1CNc1ccc(CCC(N)=O)cc1`, which %max [1] is on record?
Its %max is 88%.

And the EC50 [2]?
The EC50 was 0.0129 µM.

What does the source list for `Cc1nc(-c2ccc(C(F)(F)F)cc2)sc1CNc1ccc([C@H]2C[C@@H]2C(N)=O)cc1`?
%max [1]: 80%; EC50 [2]: 0.00447 µM

Which EC50 [2] does the source give for `O=C(O)[C@H]1C[C@@H]1c1ccc(NCc2cccc(Oc3ccccc3)c2)cc1` (stereo in doubt; 14A) [listing 1 of 2 here] here?
Its EC50 is 0.0123 µM.

For `Cc1nc(-c2ccc(C(F)(F)F)cc2)sc1CNc1ccc([C@H]2C[C@@H]2C(=O)NC2CCNC2)cc1` (some centres not stated), which %max [1] is on record?
Its %max is 52%.

What about the EC50 [2] of the same molecule?
The EC50 was 0.204 µM.

How did the %max [1] turn out when `Cc1nc(-c2ccc(C(F)(F)F)cc2)sc1CNc1ccc([C@H]2C[C@@H]2C(=O)O)cc1` (stereo in doubt; 10B) [listing 1 of 2 here] was run?
Its %max is 81%.

Which %max [1] does the source give for `O=C(O)Cc1ccc(NCc2cccc(Oc3ccccc3)c2)cc1` here?
Its %max is 36%.

What about the EC50 [2] of the same molecule?
The EC50 was over 10 µM.

Which results are given for `O=C(O)/C=C/c1ccc(NCc2cccc(Oc3ccccc3)c2)cc1`?
%max [1]: 76%; EC50 [2]: 0.145 µM

Which %max [1] does the source give for `O=C(O)CCc1ccc(NCc2cccc(Oc3ccccc3)c2)cc1` [GW9508] here?
Its %max is 86%.

And the EC50 [2]?
The EC50 was 0.0646 µM.

What does the source list for `Cc1nc(-c2ccc(C(F)(F)F)cc2)sc1CNc1ccc(CC(=O)O)cc1`?
%max [1]: 18%; EC50 [2]: > 10 µM

With `Cc1nc(-c2ccc(C(F)(F)F)cc2)sc1CNc1ccc(C(C)CC(=O)O)cc1` (configuration not stated) as the molecule, how does the %max [1] read?
Its %max is 109%.

And the EC50 [2]?
Its EC50 is 0.0589 µM.

Which results are given for `Cc1nc(-c2ccc(C(F)(F)F)cc2)sc1CNc1ccc(CC(C)C(=O)O)cc1` (configuration not stated)?
%max [1]: 100%; EC50 [2]: 0.355 µM

What does the source list for `Cc1nc(-c2ccc(C(F)(F)F)cc2)sc1CNc1ccc(/C=C/C(=O)O)cc1`?
%max [1]: 95%; EC50 [2]: 0.0363 µM

How did the %max [1] turn out when `Cc1nc(-c2ccc(C(F)(F)F)cc2)sc1CNc1ccc(OCC(=O)O)cc1` was run?
Its %max is 100%.

And the EC50 [2]?
The EC50 was 0.288 µM.

For `O=C(O)c1ccc(NCc2cccc(Oc3ccccc3)c2)cc1`, which %max [1] is on record?
Its %max is 86%.

What about the EC50 [2] of the same molecule?
The EC50 was over 10 µM.

Which EC50 [2] does the source give for `Cc1nc(-c2ccc(C(F)(F)F)cc2)sc1CNc1ccc([C@H]2C[C@@H]2C(=O)O)cc1` (stereo in doubt; 10B) [listing 2 of 2 here] here?
The EC50 was 0.00245 µM.

Which %max [1] does the source give for `O=C(CCc1ccc(NCc2cccc(Oc3ccccc3)c2)cc1)N1CCCC1` here?
The %max was 46%.

And the EC50 [2]?
Its EC50 is 0.115 µM.

Which results are given for `CC(C)NC(=O)CCc1ccc(NCc2cccc(Oc3ccccc3)c2)cc1`?
%max [1]: 66%; EC50 [2]: 0.0398 µM

Which %max [1] does the source give for `CN(C)C(=O)CCc1ccc(NCc2cccc(Oc3ccccc3)c2)cc1` here?
Its %max is 50%.

What about the EC50 [2] of the same molecule?
Its EC50 is 0.174 µM.

With `Cc1nc(-c2ccc(C(F)(F)F)cc2)sc1CNc1ccc([C@H]2C[C@@H]2C(=O)NC(C)C)cc1` (stereo in doubt; 22B) [listing 1 of 2 here] as the molecule, how does the %max [1] read?
The %max was 69%.

Which results are given for `Cc1nc(-c2ccc(C(F)(F)F)cc2)sc1CNc1ccc(CCCC(=O)O)cc1`?
%max [1]: 44%; EC50 [2]: > 10 µM

Which results are given for `Cc1nc(-c2ccc(C(F)(F)F)cc2)sc1CNc1ccc([C@H]2C[C@@H]2C(=O)N(C)C)cc1`?
%max [1]: 49%; EC50 [2]: 0.0661 µM

Which EC50 [2] does the source give for `Cc1nc(-c2ccc(C(F)(F)F)cc2)sc1CNc1ccc([C@H]2C[C@@H]2C(=O)O)cc1` (stereo in doubt; 14B) [listing 2 of 2 here] here?
Its EC50 is 0.0049 µM.

With `O=C(O)[C@@H]1C[C@H]1c1ccc(NCc2cccc(Oc3ccccc3)c2)cc1` as the molecule, how does the %max [1] read?
Its %max is 64%.

What about the EC50 [2] of the same molecule?
The EC50 was 0.562 µM.

For `O=C(O)CCCc1ccc(NCc2cccc(Oc3ccccc3)c2)cc1`, which %max [1] is on record?
The %max was 59%.

What about the EC50 [2] of the same molecule?
The EC50 was 1.12 µM.

How did the %max [1] turn out when `Cc1nc(-c2ccc(C(F)(F)F)cc2)sc1CNc1ccc([C@H]2C[C@@H]2C(=O)N[C@H](C)c2ccccc2)cc1` was run?
Its %max is 42%.

And the EC50 [2]?
The EC50 was 0.0537 µM.

Which results are given for `CNC(=O)CCc1ccc(NCc2cccc(Oc3ccccc3)c2)cc1`?
%max [1]: 67%; EC50 [2]: 0.049 µM

How did the EC50 [2] turn out when `Cc1nc(-c2ccc(C(F)(F)F)cc2)sc1CNc1ccc([C@H]2C[C@@H]2C(=O)NC(C)C)cc1` (stereo in doubt; 22B) [listing 2 of 2 here] was run?
Its EC50 is 0.0141 µM.

`Cc1nc(-c2ccc(C(F)(F)F)cc2)sc1CNc1ccc([C@H]2C[C@@H]2C(=O)NC(C)C)cc1` (stereo in doubt; 24B) [listing 2 of 2 here] was tested. Which %max [1] did it give?
Its %max is 71%.

For `O=C(O)[C@H]1C[C@@H]1c1ccc(NCc2cccc(Oc3ccccc3)c2)cc1` (stereo in doubt; 14A) [listing 2 of 2 here], which %max [1] is on record?
The %max was 88%.

With `CC(CC(=O)O)c1ccc(NCc2cccc(Oc3ccccc3)c2)cc1` (configuration not stated) as the molecule, how does the %max [1] read?
Its %max is 83%.

And the EC50 [2]?
Its EC50 is 0.126 µM.

Which results are given for `O=C(O)COc1ccc(NCc2cccc(Oc3ccccc3)c2)cc1`?
%max [1]: 84%; EC50 [2]: 2.04 µM

Which results are given for `Cc1nc(-c2ccc(C(F)(F)F)cc2)sc1CNc1ccc(C(=O)O)cc1`?
%max [1]: 10%; EC50 [2]: > 10 µM
